Measurements from different studies.
Lines come from different studies, so protocols differ.
Target: Serine/threonine-protein kinase Sgk1 (SGK1, Homo sapiens, UniProt O00141)

SMILES | assay | setting | endpoint | value
O=C(NS(=O)(=O)c1ccc(NCC2CCOCC2)c([N+](=O)[O-])c1)c1ccc(N2CCN(Cc3ccc(C(F)(F)F)cc3-c3ccc(Cl)cc3)CC2)cc1Oc1cnc2[nH]ccc2c1 | cell-free assay, competition with immobilised ligand | 1 µM | remaining binding | 88%
c1nc2c(Nc3ccc4c(c3)OCCO4)nc(Nc3ccc4c(c3)OCCO4)nc2[nH]1 | enzyme activity, inhibitor | 10 µM | activity vs control | 100%
Cc1cnc(NC2CCOCC2)nc1-n1cnc(C(=O)NC(CN)c2cc(F)cc(Cl)c2)c1 (centres unmarked) | enzyme activity, inhibitor, radiometric | 1 µM | remaining activity | 23%
CN(C)C1CCN(CC#Cc2nn(C3CCCC3)c3nc(NCc4ccccc4)ncc23)C1 (centres unmarked) | enzyme activity, inhibitor, FRET | 10 µM | inhibition | 20%
FC(F)(F)Oc1cccc(-c2cnc3ccc(-c4ccncc4)nn23)c1 | enzyme activity, inhibitor, radiometric | 5 µM | activity vs control | 108%
CNC(=O)c1cc(Oc2ccc(NC(=O)Nc3ccc(Cl)c(C(F)(F)F)c3)cc2)ccn1 | enzyme activity, inhibitor | 0.3 µM | inhibition | -15%
COc1cc2ncnc(Nc3ccc(Oc4ccccc4)c(C)c3C)c2cc1OC | enzyme activity, inhibitor | 1 µM | inhibition | 0%
COc1cc(Nc2cnc(C#N)c(O[C@H](C)CN(C)C)n2)ncc1-c1cnn(C)c1 | enzyme activity, inhibitor, radiometric | 10 µM | remaining activity | 22%
Cn1c(=O)n(-c2ccc(C(C)(C)C#N)cc2)c2c3cc(-c4cnc5ccccc5c4)ccc3ncc21 | enzyme activity, inhibitor | 10 µM | remaining activity | 98%
Cc1nc(C2CCN(C(=O)c3ccc(OC(F)(F)F)cc3N)CC2)c2ncc(N3CCN(C)CC3)cc2n1 | cell-free assay, competition with immobilised ligand | 1 µM | remaining binding | 100%
Cc1ccc(C(=O)Nc2ccc(CN3CCN(C)CC3)c(C(F)(F)F)c2)cc1C#Cc1cnc2cccnn12 | enzyme activity, inhibitor | 23.5 nM | remaining activity | 94%
O=C(O)[C@@H]1[C@@H](Cn2nnc3ccccc3c2=O)CC[C@H]1C(=O)c1ccc(OCCC2CCOCC2)cc1 | cell-free assay, competition with immobilised ligand | 1 µM | remaining binding | 74%
Cc1ccc(Nc2nccc(N(C)c3ccc4c(C)n(C)nc4c3)n2)cc1S(N)(=O)=O | enzyme activity, inhibitor | 0.3 µM | inhibition | -14%
CN(C(=O)c1ccccc1)c1cc(N(C)c2ccc3c(c2)CCc2ccc(C(=O)NCCN4CCOCC4)cc2C3=O)ccc1F | cell-free assay, competition with immobilised ligand | 1 µM | remaining binding | 100%
CCCOc1ccc(OC)c(F)c1C(=O)c1ccc(C(=O)N[C@@H]2CNC[C@H]2NC(=O)c2ccc3[nH]ncc3c2)cc1 | enzyme activity, inhibitor | 0.75 µM | remaining activity | 34%
CO[C@@H](C)c1c(Nc2ccc([C@@H](N(C)C(=O)C3CCS(=O)(=O)CC3)C(F)(F)F)cc2)cnc2cc(Cl)nn12 | cell-free assay, competition with immobilised ligand | 1 µM | remaining binding | 89%
O=[N+]([O-])c1cccc2[nH]c(CNc3nc(N4CCOCC4)nc4c3ncn4-c3ccsc3)nc12 | binding, competition with immobilised ligand | 10 µM | binding vs control | 57%
C[C@@H]1CN(c2cc(-c3n[nH]c4ccc(OC5(C)CC5)cc34)ncn2)C[C@H](C)O1 | cell-free assay, competition with immobilised ligand | 0.1 µM | remaining binding | 89%

SMILES | assay | setting | endpoint | value
Cc1sc(C(=O)NC2COC2)cc1-n1cc(NC(=O)Nc2c(F)cccc2Cl)cn1 | enzyme activity, inhibitor | 10 µM | remaining activity | 115%
Cc1cc(NC(=O)c2cccc3cc(-c4cccc5[nH]nc(N)c45)ccc23)ccc1F | enzyme activity, inhibitor | 0.1 µM | activity vs control | 87%
CNc1cccc2cc(C(=O)Nc3ccc(C(=O)O)cc3)c(=O)[nH]c12 | enzyme activity, inhibitor | 10 µM | inhibition | 8.2%
CN(c1ncccc1CNc1nc(Nc2ccc3c(c2)CC(=O)N3)ncc1C(F)(F)F)S(C)(=O)=O | enzyme activity, inhibitor | 1 µM | inhibition | 13.4%
COc1cc(-c2cn(C3CCc4ccccc4N(CC(F)(F)F)C3=O)nn2)ccc1-n1ccc(C)n1 (centres unmarked) | cell-free assay, competition with immobilised ligand | 1 µM | remaining binding | 88%
O=C1NC(=O)c2cc(Nc3ccc(F)cc3)c(Nc3ccc(F)cc3)cc21 | cell-free assay | 0.5 µM | remaining signal | 103%
O=C(N1CCS(=O)(=O)CC1)N1C[C@H](c2ccc(OC(F)(F)F)cc2)C[C@H](c2nc(C3CC3)no2)C1 | cell-free assay, competition with immobilised ligand | 1 µM | remaining binding | 91%
CSc1nc(C)c(-c2ccnc(Nc3ccc(N4CCOCC4)cc3)c2)[nH]1 | enzyme activity, inhibitor | 10 µM | inhibition | 34.8%
Nc1nc(Nc2ccccc2)sc1C(=O)c1c(F)cccc1F | enzyme activity, inhibitor | 10 µM | remaining activity | 98%
CC(C)(C)c1nc2c(s1)c1nc(N)ncc1c1ccc(NS(=O)(=O)c3c(F)cccc3F)c(F)c12 | enzyme activity, inhibitor, radiometric | 1 µM | remaining activity | 87%
O=C1Nc2ccc(Cl)cc2C1=Cc1cc(Cl)c(O)c(Cl)c1 | cell-free assay | 0.5 µM | remaining signal | 91.3%
CC/C(=N\NC(=O)C(C)Nc1ccccc1)c1ccc(O)c(C)c1O (centres unmarked) | enzyme activity, inhibitor | 0.1 µM | inhibition | 44.6%
CNCc1ccc(-c2cc(-c3nc(-c4ccc(S(=O)(=O)C(C)C)cc4)cnc3N)on2)cc1 | enzyme activity, inhibitor | 0.4 µM | inhibition | 0%
Nc1nc(NC2CCCCC2)sc1C(=O)c1ccccc1 | enzyme activity, inhibitor | 10 µM | remaining activity | 81%
COc1cc(/C=C/C(=O)CC(=O)/C=C/c2ccc(O)c(OC)c2)ccc1O | enzyme activity, inhibitor | 1 µM | activity vs control | 82%
CCN(CC)CCNC(=O)c1c(C)[nH]c(/C=C2\C(=O)Nc3ccc(F)cc32)c1C | enzyme activity, inhibitor | 10 µM | inhibition | 86%
C=CC(=O)Nc1cc(Nc2nccc(Nc3cc(Cl)c(F)cc3C(C)(C)O)n2)c(OC)cc1N1CC[C@@H](N(C)C)C1 | enzyme activity, inhibitor | 1 µM | inhibition | 12%
